Source: article PMC5114172 (Journal of applied toxicology : JAT, 2016)

Columns and labels:
monocyte-depleted PBMCs = experiment: IL-1β secretion assay; format: cell-based, human; conditions: MD-PBMCs; for Interleukin 1 beta secreted: donor F166, 6 day; for fold increase in IL-1β secretion: third common donor (F152), 24 h
In short: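 NK cells, MD-PBMCs, PBMCs or granulocytes (1.5 million/mL) or PBMC+granulocytes (0.75 million/mL each), per donor, exposed 24 h, 48 h or 6 days to 0.05–5 μM test compound diluted from DMSO stock, with DMSO controls. Supernatants kept at −70 °C. IL-1β by sandwich ELISA: HRP detection antibody, acid-stopped substrate, A450 against standards. Detection limit 3 pg/mL; triplicates; ANOVA then t test versus control, p<0.05.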

MD-PBMCs = experiment: IL-1β secretion; format: cell-based, human

## CCC[CH2][Sn][CH2]CCC [DBT, Dibutyltin]
monocyte-depleted PBMCs; 0.25 μM DBT
  Interleukin 1 beta secreted: 2424 ± 95 pg/mL
monocyte-depleted PBMCs; 0.5 μM DBT
  Interleukin 1 beta secreted: 2118 ± 698 pg/mL
monocyte-depleted PBMCs; 50 nM DBT
  fold increase in IL-1β secretion: 2.1 fold
monocyte-depleted PBMCs; 100 nM DBT
  fold increase in IL-1β secretion: 1.4 fold
MD-PBMCs; donor F240, 24 h, 0.05 μM DBT + Caspase-1 inhibitor II 50 μM
  Interleukin 1 beta secreted: 337 ± 7 pg/mL
MD-PBMCs; donor F240, 24 h, 0.05 μM DBT + U0126 50 μM
  Interleukin 1 beta secreted: 1840 ± 95 pg/mL
MD-PBMCs; donor F240, 24 h, 0.05 μM DBT, absence of MEK inhibitor
  fold increase in IL-1β secretion: 1.6 fold
MD-PBMCs; donor F240, 24 h, 0.05 μM DBT, no inhibitor (CI experiment)
  Interleukin 1 beta secreted: 757 ± 17 pg/mL
MD-PBMCs; donor F240, 24 h, 0.05 μM DBT, no inhibitor (U0126 experiment)
  Interleukin 1 beta secreted: 772 ± 54 pg/mL
MD-PBMCs; donor F240, 24 h, 0.1 μM DBT + Caspase-1 inhibitor II 50 μM
  Interleukin 1 beta secreted: 467 ± 12 pg/mL
MD-PBMCs; donor F240, 24 h, 0.1 μM DBT + U0126 50 μM
  Interleukin 1 beta secreted: 1447 ± 142 pg/mL
MD-PBMCs; donor F240, 24 h, 0.1 μM DBT, absence of MEK inhibitor
  fold increase in IL-1β secretion: 1.6 fold
MD-PBMCs; donor F240, 24 h, 0.1 μM DBT, no inhibitor (CI experiment)
  Interleukin 1 beta secreted: 916 ± 67 pg/mL
MD-PBMCs; donor F240, 24 h, 0.1 μM DBT, no inhibitor (U0126 experiment)
  Interleukin 1 beta secreted: 812 ± 109 pg/mL
MD-PBMCs; donor F240, 24 h, 0.05 and 0.1 μM DBT, U0126 50 μM present
  fold increase in IL-1β secretion: no DBT-induced increases
MD-PBMCs; donor F242, 24 h, 0.05 μM DBT + Caspase-1 inhibitor II 50 μM
  Interleukin 1 beta secreted: 495 ± 25 pg/mL
MD-PBMCs; donor F242, 24 h, 0.05 μM DBT + U0126 50 μM
  Interleukin 1 beta secreted: 759 ± 10 pg/mL
MD-PBMCs; donor F242, 24 h, 0.05 μM DBT, no inhibitor (CI experiment)
  Interleukin 1 beta secreted: 2752 ± 49 pg/mL
MD-PBMCs; donor F242, 24 h, 0.05 μM DBT, no inhibitor (U0126 experiment)
  Interleukin 1 beta secreted: 2230 ± 89 pg/mL
MD-PBMCs; donor F242, 24 h, 0.1 μM DBT + Caspase-1 inhibitor II 50 μM
  Interleukin 1 beta secreted: 354 ± 43 pg/mL
MD-PBMCs; donor F242, 24 h, 0.1 μM DBT + U0126 50 μM
  Interleukin 1 beta secreted: 312 ± 27 pg/mL
MD-PBMCs; donor F242, 24 h, 0.1 μM DBT, no inhibitor (CI experiment)
  Interleukin 1 beta secreted: 2874 ± 77 pg/mL
MD-PBMCs; donor F242, 24 h, 0.1 μM DBT, no inhibitor (U0126 experiment)
  Interleukin 1 beta secreted: 2172 ± 25 pg/mL
MD-PBMCs; donor F244, 24 h, 0.05 μM DBT + BAY 11-7085
  Interleukin 1 beta secreted: 1107 ± 14 pg/mL
MD-PBMCs; donor F244, 24 h, 0.05 μM DBT + Caspase-1 inhibitor II 50 μM
  Interleukin 1 beta secreted: 334 ± 11 pg/mL
MD-PBMCs; donor F244, 24 h, 0.05 μM DBT + U0126 50 μM
  Interleukin 1 beta secreted: 61 ± 23 pg/mL
MD-PBMCs; donor F244, 24 h, 0.05 μM DBT, BAY 11-7085 present
  fold increase in IL-1β secretion: 1.3 fold
MD-PBMCs; donor F244, 24 h, 0.05 μM DBT, absence of NFκB inhibitor
  fold increase in IL-1β secretion: 1.2 fold
MD-PBMCs; donor F244, 24 h, 0.05 μM DBT, no inhibitor (BAY experiment)
  Interleukin 1 beta secreted: 947 ± 29 pg/mL
MD-PBMCs; donor F244, 24 h, 0.05 μM DBT, no inhibitor (CI experiment)
  Interleukin 1 beta secreted: 1291 ± 34 pg/mL
MD-PBMCs; donor F244, 24 h, 0.05 μM DBT, no inhibitor (U0126 experiment)
  Interleukin 1 beta secreted: 1764 ± 62 pg/mL
MD-PBMCs; donor F244, 24 h, 0.1 μM DBT + BAY 11-7085
  Interleukin 1 beta secreted: 1067 ± 19 pg/mL
MD-PBMCs; donor F244, 24 h, 0.1 μM DBT + Caspase-1 inhibitor II 50 μM
  Interleukin 1 beta secreted: 302 ± 3 pg/mL
MD-PBMCs; donor F244, 24 h, 0.1 μM DBT + U0126 50 μM
  Interleukin 1 beta secreted: 143 ± 50 pg/mL
MD-PBMCs; donor F244, 24 h, 0.1 μM DBT, BAY 11-7085 present
  fold increase in IL-1β secretion: 1.3 fold
MD-PBMCs; donor F244, 24 h, 0.1 μM DBT, absence of NFκB inhibitor
  fold increase in IL-1β secretion: 1.3 fold
MD-PBMCs; donor F244, 24 h, 0.1 μM DBT, no inhibitor (BAY experiment)
  Interleukin 1 beta secreted: 1029 ± 59 pg/mL
MD-PBMCs; donor F244, 24 h, 0.1 μM DBT, no inhibitor (CI experiment)
  Interleukin 1 beta secreted: 1444 ± 43 pg/mL
MD-PBMCs; donor F244, 24 h, 0.1 μM DBT, no inhibitor (U0126 experiment)
  Interleukin 1 beta secreted: 2001 ± 184 pg/mL
MD-PBMCs; donor F245, 24 h, 0.05 μM DBT + BAY 11-7085
  Interleukin 1 beta secreted: 630 ± 60 pg/mL
MD-PBMCs; donor F245, 24 h, 0.05 μM DBT + Caspase-1 inhibitor II 50 μM
  Interleukin 1 beta secreted: 216 ± 19 pg/mL
MD-PBMCs; donor F245, 24 h, 0.05 μM DBT + U0126 50 μM
  Interleukin 1 beta secreted: 277 ± 8 pg/mL
MD-PBMCs; donor F245, 24 h, 0.05 μM DBT, Caspase-1 inhibitor II 50 μM present
  fold increase in IL-1β secretion: 1.4 fold
MD-PBMCs; donor F245, 24 h, 0.05 μM DBT, absence of Caspase-1 inhibitor
  fold increase in IL-1β secretion: 1.8 fold
MD-PBMCs; donor F245, 24 h, 0.05 μM DBT, no inhibitor (BAY experiment)
  Interleukin 1 beta secreted: 883 ± 66 pg/mL
MD-PBMCs; donor F245, 24 h, 0.05 μM DBT, no inhibitor (CI experiment)
  Interleukin 1 beta secreted: 1399 ± 20 pg/mL
MD-PBMCs; donor F245, 24 h, 0.05 μM DBT, no inhibitor (U0126 experiment)
  Interleukin 1 beta secreted: 1174 ± 49 pg/mL
MD-PBMCs; donor F245, 24 h, 0.1 μM DBT + BAY 11-7085
  Interleukin 1 beta secreted: 514 ± 80 pg/mL
MD-PBMCs; donor F245, 24 h, 0.1 μM DBT + Caspase-1 inhibitor II 50 μM
  Interleukin 1 beta secreted: 163 ± 10 pg/mL
MD-PBMCs; donor F245, 24 h, 0.1 μM DBT + U0126 50 μM
  Interleukin 1 beta secreted: 231 ± 14 pg/mL
MD-PBMCs; donor F245, 24 h, 0.1 μM DBT, Caspase-1 inhibitor II 50 μM present
  fold increase in IL-1β secretion: no increase
MD-PBMCs; donor F245, 24 h, 0.1 μM DBT, absence of Caspase-1 inhibitor
  fold increase in IL-1β secretion: 1.8 fold
MD-PBMCs; donor F245, 24 h, 0.1 μM DBT, no inhibitor (BAY experiment)
  Interleukin 1 beta secreted: 1206 ± 91 pg/mL
MD-PBMCs; donor F245, 24 h, 0.1 μM DBT, no inhibitor (CI experiment)
  Interleukin 1 beta secreted: 1375 ± 18 pg/mL
MD-PBMCs; donor F245, 24 h, 0.1 μM DBT, no inhibitor (U0126 experiment)
  Interleukin 1 beta secreted: 1246 ± 65 pg/mL
MD-PBMCs; donor F247, 24 h, 0.05 μM DBT + SB202190
  Interleukin 1 beta secreted: 1495 ± 134 pg/mL
MD-PBMCs; donor F247, 24 h, 0.05 μM DBT, absence of p38 inhibitor
  fold increase in IL-1β secretion: 7.2 fold
MD-PBMCs; donor F247, 24 h, 0.05 μM DBT, no inhibitor (SB202190 experiment)
  Interleukin 1 beta secreted: 1378 ± 246 pg/mL
MD-PBMCs; donor F247, 24 h, 0.1 μM DBT + SB202190
  Interleukin 1 beta secreted: 1329 ± 99 pg/mL
MD-PBMCs; donor F247, 24 h, 0.1 μM DBT, absence of p38 inhibitor
  fold increase in IL-1β secretion: 2.5 fold
MD-PBMCs; donor F247, 24 h, 0.1 μM DBT, no inhibitor (SB202190 experiment)
  Interleukin 1 beta secreted: 477 ± 60 pg/mL
MD-PBMCs; donor F247, 24 h, 0.05 and 0.1 μM DBT, SB202190 present
  fold increase in IL-1β secretion: no increases
MD-PBMCs; donor F254, 24 h, 0.05 μM DBT + Caspase-1 inhibitor II 50 μM
  Interleukin 1 beta secreted: 41 ± 9 pg/mL
MD-PBMCs; donor F254, 24 h, 0.05 μM DBT, no inhibitor (CI experiment)
  Interleukin 1 beta secreted: 521 ± 62 pg/mL
MD-PBMCs; donor F254, 24 h, 0.1 μM DBT + Caspase-1 inhibitor II 50 μM
  Interleukin 1 beta secreted: 17 ± 16 pg/mL
MD-PBMCs; donor F254, 24 h, 0.1 μM DBT, no inhibitor (CI experiment)
  Interleukin 1 beta secreted: 206 ± 2 pg/mL
MD-PBMCs; donor F262, 24 h, 0.05 μM DBT + SB202190
  Interleukin 1 beta secreted: 146 ± 8 pg/mL
MD-PBMCs; donor F262, 24 h, 0.05 μM DBT, no inhibitor (SB202190 experiment)
  Interleukin 1 beta secreted: 1100 ± 58 pg/mL
MD-PBMCs; donor F262, 24 h, 0.1 μM DBT + SB202190
  Interleukin 1 beta secreted: 134 ± 183 pg/mL
MD-PBMCs; donor F262, 24 h, 0.1 μM DBT, no inhibitor (SB202190 experiment)
  Interleukin 1 beta secreted: 1021 ± 61 pg/mL
MD-PBMCs; donor F333, 24 h, 0.05 μM DBT + BAY 11-7085
  Interleukin 1 beta secreted: 2518 ± 60 pg/mL
MD-PBMCs; donor F333, 24 h, 0.05 μM DBT, no inhibitor (BAY experiment)
  Interleukin 1 beta secreted: 3995 ± 161 pg/mL
MD-PBMCs; donor F333, 24 h, 0.1 μM DBT + BAY 11-7085
  Interleukin 1 beta secreted: 1960 ± 102 pg/mL
MD-PBMCs; donor F333, 24 h, 0.1 μM DBT, no inhibitor (BAY experiment)
  Interleukin 1 beta secreted: 2755 ± 84 pg/mL
MD-PBMCs; donor F334, 24 h, 0.05 μM DBT + BAY 11-7085
  Interleukin 1 beta secreted: 1035 ± 19 pg/mL
MD-PBMCs; donor F334, 24 h, 0.05 μM DBT, no inhibitor (BAY experiment)
  Interleukin 1 beta secreted: 2281 ± 53 pg/mL
MD-PBMCs; donor F334, 24 h, 0.1 μM DBT + BAY 11-7085
  Interleukin 1 beta secreted: 702 ± 82 pg/mL
MD-PBMCs; donor F334, 24 h, 0.1 μM DBT, no inhibitor (BAY experiment)
  Interleukin 1 beta secreted: 1468 ± 94 pg/mL
MD-PBMCs; donor F372, 24 h, 0.05 μM DBT + SB202190
  Interleukin 1 beta secreted: 348 ± 198 pg/mL
MD-PBMCs; donor F372, 24 h, 0.05 μM DBT, no inhibitor (SB202190 experiment)
  Interleukin 1 beta secreted: 2388 ± 322 pg/mL
MD-PBMCs; donor F372, 24 h, 0.1 μM DBT + SB202190
  Interleukin 1 beta secreted: 70 ± 14 pg/mL
MD-PBMCs; donor F372, 24 h, 0.1 μM DBT, no inhibitor (SB202190 experiment)
  Interleukin 1 beta secreted: 1985 ± 53 pg/mL
MD-PBMCs; donor F385, 24 h, 0.05 μM DBT + SB202190
  Interleukin 1 beta secreted: 65 ± 24 pg/mL
MD-PBMCs; donor F385, 24 h, 0.05 μM DBT, no inhibitor (SB202190 experiment)
  Interleukin 1 beta secreted: 1863 ± 83 pg/mL
MD-PBMCs; donor F385, 24 h, 0.1 μM DBT, no inhibitor (SB202190 experiment)
  Interleukin 1 beta secreted: 1126 ± 29 pg/mL
